Published values collected from several papers.
Compare with care: the assays were run in different laboratories.
CNR1: Cannabinoid receptor 1 (CNR1, Homo sapiens, UniProt P21554)
PFF0160c: Dihydroorotate dehydrogenase (quinone), mitochondrial (PFF0160c, Plasmodium falciparum, UniProt Q08210)
OPRK1: Kappa-type opioid receptor (OPRK1, Homo sapiens, UniProt P41145)

COC(=O)[C@@H](NC(=O)c1nn(Cc2ccc(F)cc2)c2ccccc12)C(C)C  EC50 (CNR1; G protein activation; agonist): ~4 nM
Cn1nc2c(=O)n(C3CC3)cc(C3CC3)c2c1Cc1ccc(C(F)(F)F)nc1  IC50 (PFF0160c; enzyme activity; inhibitor): 39.8 nM
COc1ccc(C(=O)N[C@H]2CC[C@@]3(O)[C@H]4Cc5ccc(O)c6c5[C@@]3(CCN4CC3CC3)[C@H]2O6)s1  Ki (OPRK1; ligand displacement; radioligand; cell membranes): 1.69 nM
CCCCCCn1c(O)c(N=NC(=O)c2ccccc2)c2ccccc21  Ki (CNR1; ligand displacement; radioligand; cell membranes): 1150 nM
NC(=O)c1ccc(C(=O)N[C@H]2CC[C@@]3(O)[C@H]4Cc5ccc(O)c6c5[C@@]3(CCN4CC3CC3)[C@H]2O6)s1  Ki (OPRK1; ligand displacement; radioligand; cell membranes): 1.91 nM
Cc1nn(C2CC2)c(=O)c2nn(C)c(Cc3ccc(C(F)(F)F)c(C#N)c3)c12  IC50 (PFF0160c; enzyme activity; inhibitor): 200 nM
C=CCCCn1c(O)c(N=NC(=O)c2ccccc2)c2ccccc21  EC50 (CNR1; β-arrestin recruitment; agonist): 1040 nM
CNC(=O)c1ccc(-c2cnn3ccc(C(=O)N(C)c4ccc(Cl)c(C(=O)OC)c4)cc23)cc1  IC50 (Serine/threonine-protein kinase WNK1 (WNK1, Homo sapiens, UniProt Q9H4A3); enzyme activity; inhibitor): > 30000 nM
N#Cc1ccc(C(=O)N[C@H]2CC[C@@]3(O)[C@H]4Cc5ccc(O)c6c5[C@@]3(CCN4CC3CC3)[C@H]2O6)s1  Ki (OPRK1; ligand displacement; radioligand; cell membranes): 3.61 nM
Cn1nc2c(=O)n(C3CC3)ncc2c1[C@](O)(c1ccc(C(F)(F)F)c(Cl)c1)C(F)(F)F  IC50 (PFF0160c; enzyme activity; inhibitor): 7.94 nM
CCCCCc1cc(O)c2c(c1)OC(C)(CCC=C(C)C)C=C2 (stereo not drawn)  Ki (CNR1; ligand displacement; radioligand): 6760 nM
CC[C@@](O)(c1ccc(F)c(Cl)c1)c1c2ccn(C3CC3)c(=O)c2nn1C  IC50 (PFF0160c; enzyme activity; inhibitor): 6.31 nM
CCCCCn1c(O)c(N=NC(=O)c2ccccc2)c2ccccc21  Ki (CNR1; ligand displacement; radioligand; cell membranes): 1560 nM
Cn1nc2c(=O)n(C3CC3)cnc2c1[C@](O)(c1cnc(C(F)(F)F)c(Cl)c1)C1CC1  IC50 (PFF0160c; enzyme activity; inhibitor): 20 nM
CC(=O)S(=O)(=O)c1ccc(C(=O)N[C@H]2CC[C@@]3(O)[C@H]4Cc5ccc(O)c6c5[C@@]3(CCN4CC3CC3)[C@H]2O6)s1  Ki (OPRK1; ligand displacement; radioligand; cell membranes): 1.64 nM
